Data published in ChEMBL document CHEMBL4312005, “Optimization of pyrrolizine-based Schiff bases with 4-thiazolidinone motif: Design, synthesis and investigation of cytotoxicity and anti-inflammatory potency” (Eur J Med Chem, 2020).

Experiments:
[1] = tested on: MCF7; test: Induction of apoptosis in human MCF7 cells assessed as early apoptotic cells at 1 uM incubated for 24 hrs by annexin V FITC and propidium iodide staining based flow cytometry (reference value: 0 to 9 %); assay type: functional
[2] = Selectivity index, ratio of IC50 for cytotoxicity against human MRC5 cells to IC50 for antiproliferative activity against human A2780 cells; conditions: MRC5 cells versus A2780 cells
[3] = tested on: MCF7; test: Induction of apoptosis in human MCF7 cells assessed as viable cells at 10 uM incubated for 24 hrs by annexin V FITC and propidium iodide staining based flow cytometry (reference value: 76 to 95.9 %); assay type: functional; conditions: MCF7, 24 h, read-out: Activity
[4] = tested on: MCF7; test: Cell cycle arrest in human MCF7 cells assessed as subG1 accumulation at 5 uM incubated for 24 hrs by propidium iodide based flow cytometry (reference value: 0.6 to 3 %); assay type: functional
[5] = tested on: MCF7; test: Induction of apoptosis in human MCF7 cells assessed as necrotic cells at 5 uM incubated for 24 hrs by annexin V FITC and propidium iodide staining based flow cytometry (reference value: 4.1 to […]); assay type: functional
[6] = tested on: MCF7; test: Induction of apoptosis in human MCF7 cells assessed as late apoptotic cells at 5 uM incubated for 24 hrs by annexin V FITC and propidium iodide staining based flow cytometry (reference value: 0 to 2.5 %); assay type: functional
[7] = tested on: MCF7; test: Cell cycle arrest in human MCF7 cells assessed as G2/M phase accumulation at 5 uM incubated for 24 hrs by propidium iodide based flow cytometry (reference value: 17.2 to 26.8 %); assay type: functional
[8] = tested on: MCF7; test: Induction of apoptosis in human MCF7 cells incubated for 24 hrs by annexin V FITC and propidium iodide staining based flow cytometry; assay type: functional, cell-based
[9] = tested on: MCF7; test: Cell cycle arrest in human MCF7 cells assessed as subG1 accumulation at 10 uM incubated for 24 hrs by propidium iodide based flow cytometry (reference value: 0.6 to 3 %); assay type: functional
[10] = tested on: MCF7; test: Cell cycle arrest in human MCF7 cells assessed as G1 accumulation at 1 uM incubated for 24 hrs by propidium iodide based flow cytometry (reference value: 49.6 to 55.1 %); assay type: functional
[11] = tested on: MCF7; test: Induction of apoptosis in human MCF7 cells assessed as late apoptotic cells at 1 uM incubated for 24 hrs by annexin V FITC and propidium iodide staining based flow cytometry (reference value: 0 to 2.5 %); assay type: functional
[12] = tested on: MCF7; test: Cell cycle arrest in human MCF7 cells assessed as G1 accumulation at 5 uM incubated for 24 hrs by propidium iodide based flow cytometry (reference value: 49.6 to 55.1 %); assay type: functional
[13] = tested on: MCF7; test: Cell cycle arrest in human MCF7 cells assessed as S phase accumulation at 1 uM incubated for 24 hrs by propidium iodide based flow cytometry (reference value: 17.3 to 28.5 %); assay type: functional
[14] = tested on: MCF7; test: Induction of apoptosis in human MCF7 cells assessed as late apoptotic cells at 10 uM incubated for 24 hrs by annexin V FITC and propidium iodide staining based flow cytometry (reference value: 0 to 2.5 %); assay type: functional
[15] = tested on: MCF7; test: Cell cycle arrest in human MCF7 cells assessed as S phase accumulation at 5 uM incubated for 24 hrs by propidium iodide based flow cytometry (reference value: 17.3 to 28.5 %); assay type: functional
[16] = tested on: MCF7; test: Induction of apoptosis in human MCF7 cells assessed as viable cells at 1 uM incubated for 24 hrs by annexin V FITC and propidium iodide staining based flow cytometry (reference value: 76 to 95.9 %); assay type: functional; conditions: MCF7, 24 h, read-out: Activity
[17] = tested on: MCF7; test: Induction of apoptosis in human MCF7 cells assessed as viable cells at 5 uM incubated for 24 hrs by annexin V FITC and propidium iodide staining based flow cytometry (reference value: 76 to 95.9 %); assay type: functional; conditions: MCF7, 24 h, read-out: Activity
[18] = tested on: MCF7; test: Cell cycle arrest in human MCF7 cells assessed as subG1 accumulation at 1 uM incubated for 24 hrs by propidium iodide based flow cytometry (reference value: 0.6 to 3 %); assay type: functional
[19] = tested on: MCF7; test: Induction of apoptosis in human MCF7 cells assessed as early apoptotic cells at 10 uM incubated for 24 hrs by annexin V FITC and propidium iodide staining based flow cytometry (reference value: 0 to 9 %); assay type: functional
[20] = tested on: MCF7; test: Cell cycle arrest in human MCF7 cells assessed as G1 accumulation at 10 uM incubated for 24 hrs by propidium iodide based flow cytometry (reference value: 49.6 to 55.1 %); assay type: functional
[21] = Selectivity index, ratio of IC50 for cytotoxicity against human MRC5 cells to IC50 for antiproliferative activity against human MCF7 cells; conditions: MRC5 cells versus MCF7 cells
[22] = tested on: MCF7; test: Cell cycle arrest in human MCF7 cells assessed as G2/M phase accumulation at 1 uM incubated for 24 hrs by propidium iodide based flow cytometry (reference value: 17.2 to 26.8 %); assay type: functional
[23] = Selectivity index, ratio of IC50 for cytotoxicity against human MRC5 cells to IC50 for antiproliferative activity against human HT-29 cells; conditions: MRC5 cells versus HT-29 cells
[24] = tested on: Rattus norvegicus; test: Antiinflammatory activity against albino rats assessed as inhibition of carrageenan-induced paw edema at 0.5 mmol, po measured after 4 hrs relative to control; assay type: functional
Outline: (§1)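 Carrageenan rat paw edema (Winter method) in male and female adult albino rats (100-140 g). […] Swelling inhibition expressed as % of control at 2-4 h after carrageenan injection.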

[25] = tested on: Rattus norvegicus; test: Antiinflammatory activity against albino rats assessed as inhibition of carrageenan-induced paw edema at 0.5 mmol, po measured after 2 hrs relative to control; assay type: functional; outline: as §1
[26] = tested on: MCF7; test: Antiproliferative activity against human MCF7 cells assessed as cell viability at 5 uM incubated for 48 hrs by MTT assay (reference value: 100 %); assay type: functional; conditions: MCF7, 48 h, read-out: Activity
Outline: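 Preliminary single-dose screen by MTT assay. MCF-7 cells grown in DMEM/10% FBS were exposed to 5 μM compound for 48 h, and growth% was determined. Values are mean ± S.D., n = 6.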

| SMILES | Activity [1] | selectivity ratio [2] | viability at 10 µM [3] | Activity [4] | Activity [5] | Activity [6] | Activity [7] | Activity [9] | Activity [10] | Activity [11] | Activity [12] | Activity [13] | Activity [14] | Activity [15] | viability at 1 µM [16] | viability at 5 µM [17] | Activity [18] | Activity [19] | Activity [20] | selectivity ratio [21] | also measured |
| --- | --- | --- | --- | --- | --- | --- | --- | --- | --- | --- | --- | --- | --- | --- | --- | --- | --- | --- | --- | --- | --- |
| CCC1SCC(=O)N1c1c(C#N)c2n(c1C(=O)Nc1ccccc1)CCC2 (configuration not stated) | 11.5% | 3 to 15 | 66.6% | 2.4% | 0.9% | 6.9% | 15.8% | 8.9% | 56.4% | 7.5% | 59.4% | 20.6% | 10.3% | 17.8% | 80.1% | 77.8% | 2.4% | 19.5% | 59.1% | 3 to 15 | Activity [8]: Dose-dependent effect; Activity [22]: 15.6% |
| CC(C)C/C=N/c1c(C#N)c2n(c1C(=O)Nc1ccc(Br)cc1)CCC2 | 13.3% | 39 to 258 | 57.6% | 0.9% | 13.4% | 11.2% | 14.4% | 0.7% | 30.8% | 10.5% | 30.2% | 55.6% | 12.2% | 55.1% | 55.4% | 58.9% | 1% | 15.6% | 29.6% | 39 to 258 | selectivity ratio [23]: 39 to 258; inhibition (INH) [24]: 30.82%; inhibition (INH) [25]: 18.13%; Activity [22]: 12.4%; viability at 5 µM [26]: 56% |
